# Biological target: Serotonin 2 (5-HT2) receptor (Rattus norvegicus) (UniProt P30994+P08909+P14842)
# Assay: Binding affinity to the 5-hydroxytryptamine 2 receptor assayed by antagonism of serotonin-induced contractions in the rat jugular vein
# Outline: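 Jugular vein rings mounted in organ baths of modified Krebs solution and equilibrated 1–2 h. Control cumulative serotonin contraction curves were run, then tissues were incubated 1 h with antagonist and serotonin curves were repeated. For each antagonist concentration, K_B = [B]/(dose ratio − 1), where dose ratio = agonist ED50 with antagonist / control ED50. Values reported as −log K_B.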
# Chain of Serotonin 2 (5-HT2) receptor (Rattus norvegicus) (P08909 whole entry, looked up): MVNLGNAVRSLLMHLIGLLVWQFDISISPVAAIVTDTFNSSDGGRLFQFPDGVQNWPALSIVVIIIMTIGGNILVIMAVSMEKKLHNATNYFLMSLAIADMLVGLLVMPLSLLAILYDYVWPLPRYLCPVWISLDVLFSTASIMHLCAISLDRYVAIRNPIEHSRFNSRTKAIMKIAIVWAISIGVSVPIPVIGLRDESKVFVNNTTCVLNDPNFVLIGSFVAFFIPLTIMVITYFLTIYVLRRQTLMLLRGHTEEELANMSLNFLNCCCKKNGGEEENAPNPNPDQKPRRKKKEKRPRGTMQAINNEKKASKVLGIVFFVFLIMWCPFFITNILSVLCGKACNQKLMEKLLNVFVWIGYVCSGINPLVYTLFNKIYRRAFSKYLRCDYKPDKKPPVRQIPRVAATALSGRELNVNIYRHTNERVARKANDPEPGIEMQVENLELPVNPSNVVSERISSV
# Chain of Serotonin 2 (5-HT2) receptor (Rattus norvegicus) (P14842 whole entry, looked up): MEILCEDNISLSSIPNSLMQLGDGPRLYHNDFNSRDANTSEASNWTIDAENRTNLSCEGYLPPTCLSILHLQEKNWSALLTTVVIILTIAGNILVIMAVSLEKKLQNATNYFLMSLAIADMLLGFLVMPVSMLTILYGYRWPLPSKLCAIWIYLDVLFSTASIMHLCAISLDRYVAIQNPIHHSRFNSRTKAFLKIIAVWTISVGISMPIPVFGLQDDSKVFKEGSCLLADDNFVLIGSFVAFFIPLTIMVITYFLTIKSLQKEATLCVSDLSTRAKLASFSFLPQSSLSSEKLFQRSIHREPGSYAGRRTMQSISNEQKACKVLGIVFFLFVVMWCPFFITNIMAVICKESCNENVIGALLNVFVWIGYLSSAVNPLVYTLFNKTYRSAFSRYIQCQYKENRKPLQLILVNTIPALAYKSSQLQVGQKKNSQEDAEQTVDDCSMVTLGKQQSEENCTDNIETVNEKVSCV
# Chain of Serotonin 2 (5-HT2) receptor (Rattus norvegicus) (P30994 whole entry, looked up): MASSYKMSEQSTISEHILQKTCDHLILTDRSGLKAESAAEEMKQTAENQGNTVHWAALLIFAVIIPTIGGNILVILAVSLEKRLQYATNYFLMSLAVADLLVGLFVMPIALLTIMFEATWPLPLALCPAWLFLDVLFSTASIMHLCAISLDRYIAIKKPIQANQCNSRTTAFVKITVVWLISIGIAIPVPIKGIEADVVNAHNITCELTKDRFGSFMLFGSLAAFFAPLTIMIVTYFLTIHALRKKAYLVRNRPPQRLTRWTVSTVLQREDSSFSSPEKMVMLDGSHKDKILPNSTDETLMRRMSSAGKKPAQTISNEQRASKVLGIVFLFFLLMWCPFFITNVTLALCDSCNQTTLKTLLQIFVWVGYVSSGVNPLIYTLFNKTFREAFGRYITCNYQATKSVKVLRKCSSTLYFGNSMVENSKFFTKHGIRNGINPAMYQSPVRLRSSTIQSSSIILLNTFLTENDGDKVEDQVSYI
row,SMILES,-Log KB
1,CC(C)n1cc2c3c(cccc31)C1C[C@@H](C(=O)O[C@H]3CC[C@@H](C)CC3)CN(C)C1C2 (some centres not stated),7.69
2,CC(C)n1cc2c3c(cccc31)C1C[C@@H](C(=O)OC3CCC(O)CC3)CN(C)C1C2 (some centres not stated),10.2
3,CC(O)C(C)OC(=O)[C@@H]1CC2c3cccc4c3c(cn4C(C)C)CC2N(C)C1 (some centres not stated),10.3
4,CN1C[C@H](C(=O)OC2CCCCC2)CC2c3cccc4[nH]cc(c34)CC21 (some centres not stated),8.05
5,CC(C)n1cc2c3c(cccc31)C1C[C@@H](C(=O)OC3CCC(=O)CC3)CN(C)C1C2 (some centres not stated),10
6,CC(C)n1cc2c3c(cccc31)C1C[C@@H](C(=O)OC3CCCCCC3)CN(C)C1C2 (some centres not stated),7.73
7,CC(C)N1C[C@H](C(=O)OC2CCCCC2)CC2c3cccc4c3c(cn4C(C)C)CC21 (some centres not stated),6.42
8,CC(C)n1cc2c3c(cccc31)C1C[C@@H](C(=O)OC3CCCCC3)CNC1C2 (some centres not stated),< 6
9,CC(C)n1cc2c3c(cccc31)C1C[C@@H](C(=O)O[C@H]3CC[C@H](C)CC3)CN(C)C1C2 (some centres not stated),7.21
10,CCCCN1C[C@H](C(=O)OC2CCCCC2)CC2c3cccc4c3c(cn4C(C)C)CC21 (some centres not stated),7.4
11,CN1C[C@H](C(=O)OC2CCCCC2)CC2c3cccc4c3c(cn4C)CC21 (some centres not stated),8.12
12,CC(C)n1cc2c3c(cccc31)C1C[C@@H](C(=O)OC3CCCCC3O)CN(C)C1C2 (some centres not stated),9.47
13,CC(C)n1cc2c3c(cccc31)C1C[C@@H](C(=O)OC3CCCC3)CN(C)C1C2 (some centres not stated),8.91
14,CC(C)n1cc2c3c(cccc31)C1C[C@@H](C(=O)OC3CCCCC3)CN(C)C1C2 (some centres not stated),8.67
15,CC(C)n1cc2c3c(cccc31)C1C[C@@H](C(=O)OC3CCCCC3=O)CN(C)C1C2 (some centres not stated),9.31
16,CN1C[C@H](C(=O)OC2CCCCC2)CC2c3cccc4c3c(cn4Cc3ccccc3)CC21 (some centres not stated),6.52
17,CC(C)n1cc2c3c(cccc31)C1C[C@@H](C(=O)OC3CCOCC3)CN(C)C1C2 (some centres not stated),9.86
18,CCCN1C[C@H](C(=O)OC2CCCCC2)CC2c3cccc4c3c(cn4C(C)C)CC21 (some centres not stated),7.07
19,CC1CCCC(C)C1OC(=O)[C@@H]1CC2c3cccc4c3c(cn4C(C)C)CC2N(C)C1 (some centres not stated),7.32
20,CCC(CC)n1cc2c3c(cccc31)C1C[C@@H](C(=O)OC3CCCCC3)CN(C)C1C2 (some centres not stated),7.31
21,CCN1C[C@H](C(=O)OC2CCCCC2)CC2c3cccc4c3c(cn4C(C)C)CC21 (some centres not stated),7.81
22,CC(C)n1cc2c3c(cccc31)C1C[C@@H](C(=O)OC3CCC3)CN(C)C1C2 (some centres not stated),8.22

# From ChEMBL document CHEMBL1124253, “(8 beta)-Ergoline-8-carboxylic acid cycloalkyl esters as serotonin antagonists: structure-activity study” (J Med Chem, 1988)
